Source: the array DNA melting data of Ke et al. (doi:10.1101/2024.01.08.574731)

Tests used:
[1] = folding enthalpy; higher = less favourable; fluorescence melt of hairpins on a sequencing array, two-state fit; conditions: sodium 0.088 M
Method in brief: (§1)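 Cy3 signals were normalised both to pre-quench Cy3 and to control constructs. They came from library hairpins carrying annealed Cy3 and quencher oligos on a sequenced MiSeq flow cell, imaged in 50 mM Na-HEPES pH 8.0, 25 mM NaCl, in 2.5 °C steps up to 60 °C. Bootstrapped two-state fits gave melting temperature and folding enthalpy, and four replicates were combined by inverse variance. Fitted temperatures were then raised by 9.35 °C to match UV melts.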

[2] = melting temperature; fluorescence melt of hairpins on a sequencing array, two-state fit, raised by 9.35 °C to match UV melts; conditions: sodium 0.088 M
Method in brief: as §1

Sequence | folding enthalpy [1] | Tm [2]
GCTGCCGAAAGGCAAGC ((((((....))).))) | -19.2 kcal/mol | 66.7 °C
GACAACGAAAGTTAGGTC ((((((....)))..))) | -14.6 kcal/mol | 33.7 °C
GGTTGCGAAAGCATCACC ((((((....)))..))) | -13 kcal/mol | 36.2 °C
GCACAGCGAAAGCAGTGC ((((.((....)).)))) | -34.1 kcal/mol | 69.2 °C
GGCGACGAAAGTCCGCC ((((((....))).))) | -32.2 kcal/mol | 63.6 °C
GTATGCGGAAACGCACAC ((.((((....)))).)) | -15.4 kcal/mol | 40 °C
GAGCGTGGAAACACACTC (((.(((....))).))) | -30.5 kcal/mol | 45.9 °C
GGATATGGAAACATGTCC (((.(((....))).))) | -30.4 kcal/mol | 45.3 °C
GCAGGAGGAAACTCCCAC (..((((....))))..) | -16.8 kcal/mol | 25.8 °C
GATTGCGAAAGCATTATC ((((((....)))..))) | -11.2 kcal/mol | 26.6 °C
GCGCCAGGAAACCAGCGC ((((..(....)..)))) | -26.4 kcal/mol | 51.4 °C
GTAGGTGGAAACACTTAC (((.(((....))).))) | -28.4 kcal/mol | 39.5 °C
ATCACGAAAGTGAT (((((....))))) | -25.6 kcal/mol | 54.8 °C
GCCATGGGAAACCATGAC (.(((((....))))).) | -19.5 kcal/mol | 41 °C
GTTGGGGGAAACCTCAAC ((((.((....)).)))) | -32 kcal/mol | 47.8 °C
GGTGCATCGAAAGATACC (((..(((....)))))) | -10.2 kcal/mol | 27.9 °C
GATCAATGCATTGATC ((((((....)))))) | -65.6 kcal/mol | 52.3 °C
GTTGACGGAAACATCAAC (((((.(....).))))) | -31.8 kcal/mol | 37.2 °C
GCAAAAGAAATTTTGC ((((((....)))))) | -25.9 kcal/mol | 46.3 °C
GATCTCCAGCGAGATC ((((((....)))))) | -30.6 kcal/mol | 50 °C
GTAAAACGAAAGTTTAC (((.(((....)))))) | -17.4 kcal/mol | 35.2 °C
GGTCCTGAAAAGGACC ((((((....)))))) | -30.9 kcal/mol | 68.2 °C
GATCAGAAAGCTGATC ((((((....)))))) | -31.6 kcal/mol | 43 °C

Sequence | folding enthalpy [1] | Tm [2]
GATCTTGCTAAGATC ((((((...)))))) | -31.8 kcal/mol | 45.4 °C
GTACGGAAACGTAC (((((....))))) | -32.4 kcal/mol | 53.7 °C
GGTGATGGAAACACCACC ((((.((....)).)))) | -23.8 kcal/mol | 46.6 °C
GATCTTGATGAAGATC ((((((....)))))) | -23.4 kcal/mol | 44.1 °C
GGACTCGAAAGAGCATCC ((((((....)))..))) | -9.49 kcal/mol | 24.9 °C
GGTACTGCGAAAGCAACC (((..(((....)))))) | -9.7 kcal/mol | 28.8 °C
GATCCATAGTGGATC ((((((...)))))) | -38.1 kcal/mol | 49.2 °C
GTCCTCGAAAGAGGGAC ((((((....))).))) | -15.7 kcal/mol | 53.9 °C
GATTAGGCGAAAGCCATC (((..(((....)))))) | -8.82 kcal/mol | 23.4 °C
GTACCCCGAAAGGGATAC (((.(((....))).))) | -19.6 kcal/mol | 46.1 °C
GATCAAATTGTTGATC ((((((....)))))) | -28.3 kcal/mol | 41.8 °C
GCGCGGCGAAAGCTACGC (((..((....))..))) | -19.8 kcal/mol | 64.1 °C
GCTCGTGGAAACACAAGC (((.(((....))).))) | -20 kcal/mol | 43.9 °C
GGTTCTGGAAACGGAATC (.(((.(....).))).) | -18.7 kcal/mol | 33 °C
GATCTTATCAAGATC ((((((...)))))) | -29.7 kcal/mol | 46 °C
GAAAATGCGAAAGCATTC (((..(((....)))))) | -10 kcal/mol | 32.7 °C
GATCCGATATCGGATC ((((((....)))))) | -39.9 kcal/mol | 59.2 °C
GCAGCAGGAAACTGCTAC (.(((((....))))).) | -13.4 kcal/mol | 44.7 °C
GGGAGACGAAAGTCCCCC (((.(((....))).))) | -28.8 kcal/mol | 58.8 °C
GGGACCGAAAGGTGGCCC ((((((....)))..))) | -19 kcal/mol | 45.5 °C
GGTTCGGAAACGAACC ((((((....)))))) | -33.2 kcal/mol | 67.3 °C
GGAGCGGGAAACTGCTCC (((((.(....).))))) | -45 kcal/mol | 60.9 °C
CCTGGGAAACCAGG (((((....))))) | -19.5 kcal/mol | 55 °C

Sequence | folding enthalpy [1] | Tm [2]
GATCAACGAGTTGATC ((((((....)))))) | -51 kcal/mol | 55.6 °C
GCAGGCCCGAAAGGGTGC (((..(((....)))))) | -13.1 kcal/mol | 41.9 °C
GGCTGGGGAAACCCAGTC (.(((((....))))).) | -41.6 kcal/mol | 55.8 °C
GCGCGGCGAAAGCTCCGC (((..((....))..))) | -20.3 kcal/mol | 58.3 °C
GGCTCCGGAAACGGGGTC (.(.(((....))).).) | -25.1 kcal/mol | 49 °C
GTTCGCGAAAGCGGTAAC ((((((....)))..))) | -11 kcal/mol | 30.7 °C
GTTCGTGGAAACACGGAC ((.((((....)))).)) | -42.5 kcal/mol | 54.5 °C
GAGGGGGGAAACCCCCCC (.(((((....))))).) | -8.39 kcal/mol | 52.5 °C
GCCAAAGGAAACTTTGAC (.(((((....))))).) | -21.9 kcal/mol | 32.3 °C
GCCGGGCGAAAGCCGAGC ((..(((....)))..)) | -14.8 kcal/mol | 57.4 °C
GCTGTCACGAAAGTGAGC (((..(((....)))))) | -12.2 kcal/mol | 38.3 °C
GATCCAGCAGTGGATC ((((((....)))))) | -41.1 kcal/mol | 52.7 °C
GATCCTCCACAGGATC ((((((....)))))) | -36 kcal/mol | 50.8 °C
GGCCACGGAAACACGGCC ((((..(....)..)))) | -32.5 kcal/mol | 47.8 °C
GCGTAACGAAAGTTGCGC (((.(((....))).))) | -53 kcal/mol | 63 °C
CGTCCCCGGAAACGGACG (((..(((....)))))) | -21.1 kcal/mol | 42.2 °C
GGTTTTGGAAACAAAGCC ((.((((....)))).)) | -29.1 kcal/mol | 46 °C
GACGAAGGAAACTTCGTC (((((((....))))))) | -43.9 kcal/mol | 63.5 °C
GCGATAGGAAACTATCGC (((((((....))))))) | -57.2 kcal/mol | 65.9 °C
GTGGACGAAAGTCGCAC ((((((....))).))) | -15.5 kcal/mol | 50.4 °C
GTAGAGCGAAAGCTATAC (((.(((....))).))) | -23.4 kcal/mol | 51.6 °C
GGAGAGGAAACTCTCC ((((((....)))))) | -35.1 kcal/mol | 56.9 °C
GTCGTCGGAAACGGTGAC (((..((....))..))) | -24 kcal/mol | 42.4 °C

Sequence | folding enthalpy [1] | Tm [2]
GATGTTACGAAAGTAATC (((..(((....)))))) | -13.5 kcal/mol | 26.9 °C
GTGCTCGAAAGAGGACAC ((((((....)))..))) | -15.6 kcal/mol | 49.8 °C
GCACTGCGAAAGCATAGC ((..(((....)))..)) | -15.3 kcal/mol | 35.6 °C
GTATTAGGAAACTGATAC ((((.((....)).)))) | -21.3 kcal/mol | 34.3 °C
GTTCGGGGAAACCCGAGC (.(((((....))))).) | -25.5 kcal/mol | 53.3 °C
GCATCAGGAAACCAATGC ((((..(....)..)))) | -12.1 kcal/mol | 23.8 °C
GCTAATGGAAACATTGGC ((.((((....)))).)) | -41.2 kcal/mol | 45.6 °C
GTGGTTGGAAACAGTCAC (((..((....))..))) | -19.4 kcal/mol | 31.2 °C
GTCGACGAAAGTCACGAC ((((((....)))..))) | -18.6 kcal/mol | 45.4 °C
GCGGTCTCCCGC ((((....)))) | -33.4 kcal/mol | 55.5 °C
GATCGGGGTACCGATC ((((((....)))))) | -34.5 kcal/mol | 65.7 °C
GTATCAGGAAACTGATGC (.(((((....))))).) | -24.8 kcal/mol | 45 °C
GAGGCCGGAAACGGTCTC (((.(((....))).))) | -36 kcal/mol | 64.8 °C
GATCTCCCGCGAGATC ((((((....)))))) | -32.3 kcal/mol | 52.7 °C
GAGCTACGAAAGTATCTC (((.(((....))).))) | -25.1 kcal/mol | 36.9 °C
GCACACGGAAACATGCGC ((.((.(....).)).)) | -19.6 kcal/mol | 30.2 °C
GCAGATACGAAAGTATGC (((..(((....)))))) | -22.3 kcal/mol | 36.5 °C
GTGAACGAAAGTTGACAC ((((((....)))..))) | -18.6 kcal/mol | 34.8 °C
GCCAGGCGAAAGCATCGC ((.(.((....)).).)) | -8.22 kcal/mol | 36.1 °C
GAAGCACGAAAGTGATTC (((.(((....))).))) | -35.1 kcal/mol | 60 °C
GGGCGACCGAAAGGTCCC (((..(((....)))))) | -13 kcal/mol | 49.8 °C
GATCGCTCACGCGATC ((((((....)))))) | -41.2 kcal/mol | 67.8 °C
GGCGATGGAAACGTCGTC (.(((.(....).))).) | -39.5 kcal/mol | 46.2 °C
